Experimental data from ChEMBL document CHEMBL5303300, “EUbOPEN Chemogenomics Library - Multiplex” (2023).
“And” between values parts separate entries of the source, which are not always exact repeats. Identical values can stand only once.

Tested on: U2OS
Assay: Multiplex assay against U2OS
Type: toxicity, cell-based
Conditions: human, number of replicates 2
How it was run: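 At seeding, live cells were stained with Hoechst33342, BioTracker Green Microtubule Cytoskeleton Dye, MitoTracker Red and Annexin V Alexa Fluor 680. After compound addition they were imaged on a CQ1 microscope at 37°C and 5% CO2, and CellPathfinder machine-learning gating sorted them into Hoechst high-intensity objects or normal cells, with normal cells further split into healthy, pyknosed or fragmented nuclei and pyknosed cells into mitotic or apoptotic. Tubulin, mitochondrial-mass and membrane-permeability phenotypes are given as per cents of cells with healthy nuclei.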

[1] = 12 h, 1 µM, compound concentration 1 uM
[2] = 12 h, 10 µM, compound concentration 10 uM
[3] = 24 h, 1 µM, compound concentration 1 uM
[4] = 24 h, 10 µM, compound concentration 10 uM
[5] = 48 h, 1 µM, compound concentration 1 uM
[6] = 48 h, 10 µM, compound concentration 10 uM

CCCN(CCc1cccs1)[C@H]1CCc2c(O)cccc2C1 [ROTIGOTINE]
Population Apoptotic (%) [1]: 46% and 66%
Population Fragmented Nuclei (%) [1]: 6% and 13%
Population Healthy Nuclei (%) [1]: 84% and 76%
Population Hoechst High Intensity Objects (%) [1]: 0%
Population Mitochondria Different-Phenotype (%) [1]: 0%
Population Mitotic Cells (%) [1]: 53% and 33%
Population Normal (%) [1]: 100%
Population Pyknosed Nuclei (%) [1]: 9% and 10%
Population Tubulin-Different-Phenotype (%) [1]: 86% and 34%
Total Cell Count [1]: 30
Population Apoptotic (%) [2]: 62% and 50%
Population Healthy Nuclei (%) [2]: 84% and 60%
Population Hoechst High Intensity Objects (%) [2]: 0%
Population Membrane Permeable-Phenotype (%) [2]: 4% and 13%
Population Mitochondria Different-Phenotype (%) [2]: 1% and 0%
Population Mitotic Cells (%) [2]: 37% and 50%
Population Normal (%) [2]: 100%
Population Pyknosed Nuclei (%) [2]: 11% and 15%
Population Apoptotic (%) [3]: 57% and 80%
Population Fragmented Nuclei (%) [3]: 1% and 6%
Population Healthy Nuclei (%) [3]: 89% and 82%
Population Hoechst High Intensity Objects (%) [3]: 0%
Population Membrane Permeable-Phenotype (%) [3]: 2%
Population Mitochondria Different-Phenotype (%) [3]: 0%
Population Mitotic Cells (%) [3]: 42% and 20%
Population Normal (%) [3]: 100%
Population Pyknosed Nuclei (%) [3]: 8% and 10%
Population Tubulin-Different-Phenotype (%) [3]: 88% and 39%
Population Apoptotic (%) [4]: 48% and 66%
Population Healthy Nuclei (%) [4]: 83% and 75%
Population Hoechst High Intensity Objects (%) [4]: 0%
Population Membrane Permeable-Phenotype (%) [4]: 0% and 9%
Population Mitochondria Different-Phenotype (%) [4]: 1% and 2%
Population Mitotic Cells (%) [4]: 51% and 33%
Population Normal (%) [4]: 100%
Population Pyknosed Nuclei (%) [4]: 13% and 10%
Population Tubulin-Different-Phenotype (%) [4]: 62% and 46%
Population Apoptotic (%) [5]: 35% and 83%
Population Healthy Nuclei (%) [5]: 90% and 76%
Population Hoechst High Intensity Objects (%) [5]: 0% and 1%
Population Membrane Permeable-Phenotype (%) [5]: 1% and 6%
Population Mitochondria Different-Phenotype (%) [5]: 0% and 4%
Population Normal (%) [5]: 99% and 98%
Population Pyknosed Nuclei (%) [5]: 6% and 9%
Population Tubulin-Different-Phenotype (%) [5]: 93% and 35%
Population Apoptotic (%) [6]: 66% and 57%
Population Fragmented Nuclei (%) [6]: 8% and 2%
Population Healthy Nuclei (%) [6]: 75% and 90%
Population Hoechst High Intensity Objects (%) [6]: 0%
Population Membrane Permeable-Phenotype (%) [6]: 6% and 1%
Population Mitochondria Different-Phenotype (%) [6]: 3% and 0%
Population Mitotic Cells (%) [6]: 33% and 42%
Population Normal (%) [6]: 100% and 99%
Population Pyknosed Nuclei (%) [6]: 15% and 6%
Population Tubulin-Different-Phenotype (%) [6]: 62% and 78%
